WT yeast gro inh: growth inhibition of WT yeast, mitochondrial fusion screen; mitochondrial fusion phenotypic screen, WT strain; 2.1% of 190,000 active; AID 1362; inhibition, % at 10 µM; in the data active means inhibition above about 58%; tested in S. cerevisiae
Autophagy HCS: alters autophagy in cells; MEF GFP-LC3 puncta imaging; test concentration mostly 10 µM; calls only at 10 µM (by protocol); 0.98% of 190,000 active; AID 463193;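 active means percentage of spot-positive cells more than 3 SD above its plate mean, without a fluorescence outlier flag or 80% toxicity; inconclusive means no clear call, values can overlap the other calls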;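 further: spot-positive cell cutoff set from DMSO-treated cells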
SKKanGAS inh: SKKanGAS growth inhibition | AID 1662 | 1.3% of 300,000 active | inhibition, % at 7.5 µM | S. pyogenes SKKanGAS, kanamycin growth, BacTiter-Glo, 6 h;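 active means mean replicate score, as percent of positive control median, at least 50; inconclusive means mean below 50 but one replicate at or above 50; inactive means mean and every replicate below 50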;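 further: strain carries kanamycin resistance gene driven by streptokinase promoter and grows in 40 µg/ml kanamycin; loss of luminescence reflects streptokinase promoter inhibition or plain growth inhibition; 0% = median of DMSO wells and 100% = positive control at its reference dose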
Cl transport mod: modulates chloride dependent transport by human KCC2; B-score of Tl+ flux slope (higher = more flux/activation; lower = inhibition) at 10 µM; Q9H2X9; AID 1456; 2.2% of 190,000 active; KCC2 cells, thallium flux FluoZin-2 fluorescence;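 active means thallium flux slope and its plate-corrected score both differing from the plate sample mean at a set confidence after two filtering rounds, in either direction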;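 further: slope of fluorescence scaled to starting intensity during 10 to 20 s after thallium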
Rad51 HR inh: Rad51 (human) homologous recombination inhibition; Q06609; AID 1385; hRad51 DNA strand exchange, fluorescence dequenching; 0.085% of 200,000 active; inhibition, % at 10 µM;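 active means inhibition above 40% at the single screening dose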;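 further: 0% = DMSO control wells and 100% = blanks with heterologous ssDNA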
Target sequence (Q06609 whole entry, looked up): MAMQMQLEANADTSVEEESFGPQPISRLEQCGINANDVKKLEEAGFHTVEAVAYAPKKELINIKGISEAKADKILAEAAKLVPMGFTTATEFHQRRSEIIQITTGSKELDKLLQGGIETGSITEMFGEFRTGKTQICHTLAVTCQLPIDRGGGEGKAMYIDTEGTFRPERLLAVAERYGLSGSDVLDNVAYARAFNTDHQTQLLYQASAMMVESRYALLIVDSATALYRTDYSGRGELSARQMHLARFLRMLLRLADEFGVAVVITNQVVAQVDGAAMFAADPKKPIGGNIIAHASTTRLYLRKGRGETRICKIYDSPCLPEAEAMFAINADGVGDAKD
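material = hRad51 filaments on single-stranded DNA | reagent = Donor/quencher-labelled 47-bp dsDNA substrate | compound = 10 µM final, single point | schedule = strand-exchange reaction 15 min at room temperature | measured by = fluorescein emission 520 nm, excitation 485 nm | read-out basis = % inhibition versus plate control and blank means | benchmarks = plate controls and plate blanks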
Insulin prom up: MIN6 insulin promoter up-regulation. z-score at 5 µM. 0.3% of 190,000 active. MIN6 insulin promoter-GFP reporter, high-content imaging; hits give high values;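 active means z-score above 3 at 5 µM with at least 500 cells counted in the well; inconclusive means wells under 500 cells, flagged as cytotoxic or low count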
Numbers without * were called inactive; i = inactive; ? = inconclusive; . = no result given; + = active, no number. Most compounds without a hit are left out; they make up all but 4.2% or so of the library.

SMILES | WT yeast gro inh | Autophagy HCS | SKKanGAS inh | Cl transport mod | Rad51 HR inh | Insulin prom up
O=C(CC(=O)c1cc(Cl)ccc1O)c1ccccc1 | 62.4 | i | 111.1* | 9.99* | -2.8 | -0.62
O=C(O)c1ccc(NC(=S)NC(NC(=O)c2ccco2)C(Cl)(Cl)Cl)cc1 (centres undefined) | 9.8 | i | 2.6 | 0.311 | 3.9 | 0.11
COc1ccc(CCNc2nc(-c3ccncc3)cs2)cc1OC | . | . | -5.6 | -1.72 | . | -0.98
Cc1n[nH]c(C)c1N1C(=O)c2cccc3c(N4CCCCCC4)ccc(c23)C1=O | -1.1 | + | 8.6 | i | i | .
CC(C)=CCc1c([C@@H]2CCc3ccc(O)cc3O2)cc2c(c1O)OC(C)(C)C=C2 | . | . | 26.2 | . | 3.4 | .
Cc1cccc2sc(NC(=O)c3ccc(NS(=O)(=O)c4cccs4)cc3)nc12 | 67.2* | i | 79.0* | -0.135 | 8.4 | -0.06
CN1CCN(c2nc(-c3cccnc3)nc3scc(-c4ccccc4)c23)CC1 | 15.1 | i | -4.6 | -0.048 | 1.7 | -0.19
Cc1ccc(C)c2nc3sc(C(=O)N4CCCc5ccccc54)c(N)c3cc12 | 45.6 | + | -8.7 | . | . | .
COc1ccc(-c2nnc(SCc3nnc(-c4ccc(Cl)cc4)o3)n2-c2ccccc2)cc1 | 63.6* | i | 0.8 | . | 9.0 | -0.54
Cc1cc(NC(=O)CCN2CCC(C)CC2)ccc1Br | . | . | -1.8 | . | . | .
Cc1ccc(NC(=O)C2CCCC2)cc1Cl | . | . | 5.9 | . | . | .
CCc1nnc(NC(=O)C2Cc3ccccc3CN2S(=O)(=O)c2cccs2)s1 (centres undefined) | 20.1 | i | -5.6 | 0.197 | 7.9 | -0.39
Cc1ccc2nc(N3C(=O)CNC3=S)sc2c1 | . | . | 88.9* | . | -15.8 | -1.03
CCC(=O)Nc1ccc(C(=O)Cn2ncc(Cl)c(Cl)c2=O)cc1 | . | . | -6.1 | -1.73 | . | -3.05
CN(N)c1ccc2c(C(F)(F)F)cc(C(F)(F)F)nc2n1 | 21.4 | i | -7.0 | 0.538 | 4.6 | 0.91
COc1ccc(C(=O)N2N=C(c3cccc(NS(C)(=O)=O)c3)CC2c2cccs2)cc1 (centres undefined) | . | . | 12.9 | . | . | .
COc1ccc(C#Cc2ccc3c(c2)c(=O)c2ccccc2n3C)cc1 | . | . | 91.3* | . | . | .
CC(C)N1CCc2c(sc(NC(=O)c3ccc4ccccc4c3)c2C(N)=O)C1 | . | . | 6.3 | . | . | .
O=C(Nc1ccc(Cl)c(Cl)c1)C1CC(=O)N(c2ccc(Br)cc2)C1 (centres undefined) | 87.2 | i | 53.9* | -1.14 | 10.1 | .
O=C(Nc1cccc2ccccc12)c1ccc([N+](=O)[O-])o1 | . | . | 52.5* | . | . | .
O=C(NCC(c1ccco1)N1CCc2ccccc2C1)C(=O)Nc1ccc(F)cc1F (centres undefined) | . | . | 2.3 | . | . | .
Cc1ccc2nc(N(CCCN(C)C)C(=O)c3sc4ccccc4c3Cl)sc2c1 | 88.8* | i | -13.0 | 0.744 | 4.8 | -0.15
CCC(C)n1c(=S)[nH]c2c(sc3ccc([N+](=O)[O-])cc32)c1=O (centres undefined) | 68.1* | i | -5.3 | 52.6* | -1.8 | -0.21
COc1ccccc1NC(=O)Nc1ccc(F)c(F)c1 | 9.8 | i | 5.0 | 0.0893 | 40.8* | .
Cc1ccc(S(=O)(=O)c2c(N)n(Cc3ccco3)c3nc4ccccc4nc23)cc1 | -13.2 | i | 30.0 | . | -133.4 | -1.41
SMILES | WT yeast gro inh | Autophagy HCS | SKKanGAS inh | Cl transport mod | Rad51 HR inh | Insulin prom up
CCOC(=O)c1c(NC(=O)C2C3C=CC(C3)C2C(=O)O)sc2c1CCC(CC)C2 (centres undefined) | 11.1 | i | 4.1 | -5.75* | 3.0 | -0.08
Cc1ccc(-c2csc3nc[nH]c(=S)c23)cc1 | 1.1 | i | 33.5 | 49.7* | 2.0 | -0.01
CCOc1ccccc1OCCCOc1ccc(C)cc1Br | 58.0* | i | 32.4 | -0.133 | . | -0.04
CC(=O)CSc1ncnc2sc3c(c12)CCC(C)C3 (centres undefined) | 12.1 | i | -0.7 | 121* | 8.5 | -0.35
COc1ccc(C(O)C(CN2CCOCC2)c2ccccc2)cc1F (centres undefined) | 26.0 | i | 2.5 | 0.0282 | -5.0 | 0.44
COc1ccc(NC(=O)c2cc(S(=O)(=O)N(Cc3ccccc3)c3ccccc3)ccc2Cl)cn1 | 22.0 | i | 4.2 | -3.34 | -9.3 | 0.21
S=C(NCCc1ccccc1)N/N=C/C1CCCCC1 | 72.0* | i | 18.3 | 1.02 | 0.2 | -0.33
COc1cc2c(cc1NC(=O)CSc1nc3ccccc3[nH]1)oc1ccccc12 | 64.1* | i | 5.9 | 0.799 | -2.1 | -0.18
CCCc1nc(NCc2ccccc2)c(C#N)c2c1CCCC2 | -7.2 | i | 73.7* | 0.335 | -0.8 | -0.02
O=C(Cc1cccs1)N/N=C/C=C/c1ccccc1 | -5.2 | i | -3.6 | 1.17 | 9.2 | -0.12
COc1ccc2nc(/C=N/NC(=O)[C@@H]3CCCN3C(=O)OC(C)(C)C)ccc2c1 | . | . | -3.6 | -0.37 | . | 0.41
O=[N+]([O-])c1ccc(-[n+]2ccc3ccccc3c2)c([N+](=O)[O-])c1 | . | . | 6.0 | . | . | .
COCCN1C(=O)C(=O)/C(=C(/O)c2ccc(S(=O)(=O)N3CCOCC3)cc2)C1c1cccc([N+](=O)[O-])c1 (centres undefined) | . | . | -6.8 | . | . | .
O=C(Nc1ccccc1)Nc1cc(Cl)cc(Cl)c1 | 88.9* | i | 83.9* | 0.208 | 1.1 | .
COc1cccc(C(=O)OCCNC(=O)c2cccnc2)c1 | . | . | 13.6 | . | . | .
COC(=O)Cc1c(C)nc2nc(NCc3ccc(Cl)cc3)[nH]n2c1=O | 0.0 | i | -14.7 | 0.0965 | . | 0.29
C=CCn1c(SCc2c(C)noc2C)nc2sc3c(c2c1=O)CCCC3 | 27.7 | i | 60.2* | 0.288 | -2.8 | -2.41
Cc1ccccc1C(=O)c1cccn1CC(=O)NC(C)c1ccc2c(c1)OCCO2 (centres undefined) | -4.6 | i | -3.0 | -0.845 | -6.0 | 0.43
C[C@@H]1CC=C[C@H]2[C@H]1C(=O)N(Cc1ccccc1)[C@H]2c1ccc2ccccc2c1 | . | . | 43.7 | 0.155 | -2.3 | .
CCCCCCCCCCCCC/C=C/[C@@H](O)[C@@H](N)CO | . | . | 93.9* | . | . | .
CC1CC(C)CN(C(=O)CNS(=O)(=O)c2ccc(Br)s2)C1 (centres undefined) | -1.5 | i | 6.3 | 0.0699 | 3.7 | -0.11
FC(F)(F)Oc1ccc(NC(=S)Nc2ccc(OC(F)(F)F)cc2)cc1 | . | . | 71.7* | -1.12 | 8.0 | 0.14
C=CCN(C(=O)c1ccccn1)C(C(=O)NCc1ccccc1)c1ccccc1F (centres undefined) | -8.8 | i | -1.6 | -0.905 | 1.5 | -0.61
CCN(CC)CCNC(=S)Nc1ccc(F)cc1 | 7.0 | + | 2.1 | -0.767 | -2.7 | 0.61
